Results from ChEMBL document CHEMBL1177799 (Bioorg Med Chem Lett, 2010).

molecular target: Adenosine receptor A2a (Homo sapiens, UniProt P29274); experiment: Displacement of [3H]-ZM241385 from human adenosine A2A receptor expressed in CHO-K1 cells after 1 hr by scintillation counting; type: cell-based; details: not given
Sequence (P29274 whole entry): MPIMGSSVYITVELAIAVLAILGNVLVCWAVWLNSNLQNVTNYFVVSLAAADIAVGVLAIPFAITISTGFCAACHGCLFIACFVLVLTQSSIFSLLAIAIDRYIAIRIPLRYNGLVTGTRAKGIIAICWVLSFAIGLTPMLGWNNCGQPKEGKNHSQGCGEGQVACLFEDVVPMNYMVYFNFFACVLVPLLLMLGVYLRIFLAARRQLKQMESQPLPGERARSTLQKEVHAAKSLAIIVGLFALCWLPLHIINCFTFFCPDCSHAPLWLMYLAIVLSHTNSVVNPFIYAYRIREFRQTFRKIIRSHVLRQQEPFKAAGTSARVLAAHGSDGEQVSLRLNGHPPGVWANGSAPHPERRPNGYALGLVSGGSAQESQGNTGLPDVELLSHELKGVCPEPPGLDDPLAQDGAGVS

| Compound | Ki [nM] |
| --- | --- |
| COc1ccc(NC(C)=O)c2sc(NC(=O)c3ccc(F)cc3)nc12 | 250 |
| CNC(=O)CN(C(C)=O)c1ccc(OC)c2nc(NC(=O)c3ccc(F)cc3)sc12 | 330 |
| COc1ccc(N(CC(N)=O)C(C)=O)c2sc(NC(=O)c3ccc(F)cc3)nc12 | 160 |
| CCN(C(C)=O)c1ccc(OC)c2nc(NC(=O)c3ccc(C(=O)N4CCN(C)CC4)cc3)sc12 | 89 |
| CCN(C(C)=O)c1ccc(OC)c2nc(NC(=O)c3cnn(Cc4cccc(C(F)(F)F)c4)c3)sc12 | 3 |

Now from value to molecule:

| Ki [nM] | Compound |
| --- | --- |
| 51 | CCN(C(C)=O)c1ccc(OC)c2nc(NC(=O)c3ccnn3C)sc12 |
| 18 | CCN(C(C)=O)c1ccc(OC)c2nc(NC(=O)c3cc[nH]c3)sc12 |
| 84 | CCN(C(C)=O)c1ccc(OC)c2nc(NC(=O)c3ccc(C(=O)NC)cc3)sc12 |
| 41 | CCN(C(C)=O)c1ccc(OC)c2nc(NC(=O)c3cnn(C)c3)sc12 |

tested on: not listed separately; experiment: Clearance in Han Wistar rat at 2.5 mg/kg, iv up to 24 hrs by LC-MS analysis; type: ADME, organism-based; parameters: dose 2.5 mg/kg, route intravenous; details: in vivo
Outline: (§1)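 Male Han Wistar rats (n = 4) received a single 2.5 mg/kg intravenous tail-vein injection in DMA/PEG 400/40% HPBCD/H₂O. Plasma was sampled up to 24 h after dosing, and plasma drug levels were measured by LC–MS to derive the PK parameters.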

| Compound | clearance [mL/min/kg] |
| --- | --- |
| CCN(C(C)=O)c1ccc(OC)c2nc(NC(=O)c3ccnn3C)sc12 | 46 |

tested on: not listed separately; experiment: Extrapolated AUC in Han Wistar rat at 50 mg/kg, po up to 24 hrs by LC-MS analysis; type: ADME, organism-based; parameters: time < 24 hr, dose 50 mg/kg, route oral; details: in vivo

| Compound | AUC at 24 h [ng·h/mL] |
| --- | --- |
| CCN(C(C)=O)c1ccc(OC)c2nc(NC(=O)c3ccnn3C)sc12 | 74400 |

molecular target: T1, Adenosine receptor A3 (Homo sapiens, UniProt P0DMS8); experiment: Binding affinity to adenosine A3 receptor; details: not given
T1 sequence (P0DMS8 whole entry): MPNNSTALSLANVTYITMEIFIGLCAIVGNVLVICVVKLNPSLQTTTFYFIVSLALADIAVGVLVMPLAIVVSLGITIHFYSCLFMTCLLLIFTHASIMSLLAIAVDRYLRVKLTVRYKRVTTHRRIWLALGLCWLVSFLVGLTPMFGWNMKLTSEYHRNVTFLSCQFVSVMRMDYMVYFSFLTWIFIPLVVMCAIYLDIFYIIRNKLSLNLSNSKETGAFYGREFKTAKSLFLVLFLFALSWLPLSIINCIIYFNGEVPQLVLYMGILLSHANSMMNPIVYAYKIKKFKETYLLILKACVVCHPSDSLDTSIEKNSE

| Compound | Ki [nM] |
| --- | --- |
| CCN(C(C)=O)c1ccc(OC)c2nc(NC(=O)c3ccnn3C)sc12 | 80 |

tested on: not listed separately; experiment: Half life in Han Wistar rat at 50 mg/kg, po up to 24 hrs by LC-MS analysis; type: ADME, organism-based; parameters: dose 50 mg/kg, route oral; details: in vivo
Outline: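 Male Han Wistar rats (n = 4 per route): iv 2.5 mg/kg via tail vein in DMA/PEG 400/40% HPBCD/H2O, or po 50 mg/kg in Capmul PG8 by intubation tube. Plasma sampled up to 24 h after dosing, drug levels measured by LC–MS.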

| Compound | half-life [h] |
| --- | --- |
| CCN(C(C)=O)c1ccc(OC)c2nc(NC(=O)c3ccnn3C)sc12 | 2.1 |

molecular target: T2, Adenosine receptor A2b (Homo sapiens, UniProt P29275); experiment: Displacement of [3H]ZM241385 from human adenosine A2B receptor expressed in CHO cells after 1 hr by scintillation counting; type: cell-based; details: not given
T2 sequence (P29275 whole entry): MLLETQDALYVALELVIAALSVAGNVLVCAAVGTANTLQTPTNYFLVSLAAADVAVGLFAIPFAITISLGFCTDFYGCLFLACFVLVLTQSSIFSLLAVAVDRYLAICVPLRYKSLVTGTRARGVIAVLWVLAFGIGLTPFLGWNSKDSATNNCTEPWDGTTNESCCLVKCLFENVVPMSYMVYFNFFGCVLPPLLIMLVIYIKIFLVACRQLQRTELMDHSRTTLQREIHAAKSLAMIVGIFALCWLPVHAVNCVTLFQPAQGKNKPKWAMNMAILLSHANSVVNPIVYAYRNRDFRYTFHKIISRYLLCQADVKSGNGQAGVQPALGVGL
Outline: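 Whole CHO cells expressing human A2B receptor, harvested mechanically from 80% confluent flasks, frozen, then resuspended in assay buffer on assay day. Competition against [3H]ZM241385 (30 nM final), 1 h at room temperature with shaking. Harvest on 0.5% polyethyleneimine-treated filter plates, air-dried, scintillation counting.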

| Compound | Ki [nM] |
| --- | --- |
| COc1ccc(NC(C)=O)c2sc(NC(=O)c3ccc(F)cc3)nc12 | 130 |
| CCN(C(C)=O)c1ccc(OC)c2nc(NC(=O)c3ccc(C(=O)N4CCN(C)CC4)cc3)sc12 | 18 |
| CCN(C(C)=O)c1ccc(OC)c2nc(NC(=O)c3cnn(Cc4cccc(C(F)(F)F)c4)c3)sc12 | 4 |

The next lines start with the values.

| Ki [nM] | Compound |
| --- | --- |
| 8 | CCN(C(C)=O)c1ccc(OC)c2nc(NC(=O)c3ccnn3C)sc12 |
| 19 | CCN(C(C)=O)c1ccc(OC)c2nc(NC(=O)c3cnn(C)c3)sc12 |

tested on: not listed separately; experiment: Volume of distribution in Han Wistar rat at 2.5 mg/kg, iv up to 24 hrs by LC-MS analysis; type: ADME, organism-based; parameters: dose 2.5 mg/kg, route intravenous; details: in vivo; outline: as §1

| Compound | Vd [L/kg] |
| --- | --- |
| CCN(C(C)=O)c1ccc(OC)c2nc(NC(=O)c3ccnn3C)sc12 | 3 |

molecular target: T2, Adenosine receptor A2b; experiment: Antagonist activity at human adenosine A2B receptor expressed in CHO cells assessed as inhibition of adenosine-induced cAMP production; type: functional, cell-based; details: not given
Outline: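 CHO cells stably transfected with human A2B receptor, grown overnight as monolayer (7500 cells/well), washed with Krebs buffer, then exposed to compounds in Krebs buffer (final DMSO 1.1%) for 20–25 min. Wells emptied, cells lysed and cAMP measured with an enzyme-fragment complementation cAMP kit for adherent cells.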

| Compound | IC50 [nM] |
| --- | --- |
| COc1ccc(NC(C)=O)c2sc(NC(=O)c3ccc(F)cc3)nc12 | 350 |
| CNC(=O)CN(C(C)=O)c1ccc(OC)c2nc(NC(=O)c3ccc(F)cc3)sc12 | 350 |
| COc1ccc(N(CC(N)=O)C(C)=O)c2sc(NC(=O)c3ccc(F)cc3)nc12 | 60 |
| CCN(C(C)=O)c1ccc(OC)c2nc(NC(=O)c3ccc(C(=O)N4CCN(C)CC4)cc3)sc12 | 38 |
| CCN(C(C)=O)c1ccc(OC)c2nc(NC(=O)c3cnn(Cc4cccc(C(F)(F)F)c4)c3)sc12 | 6 |

Other lines, results leading:

| IC50 [nM] | Compound |
| --- | --- |
| 21 | CCN(C(C)=O)c1ccc(OC)c2nc(NC(=O)c3ccnn3C)sc12 |
| 7 | CCN(C(C)=O)c1ccc(OC)c2nc(NC(=O)c3cc[nH]c3)sc12 |
| 21 | CCN(C(C)=O)c1ccc(OC)c2nc(NC(=O)c3ccc(C(=O)NC)cc3)sc12 |
| 29 | CCN(C(C)=O)c1ccc(OC)c2nc(NC(=O)c3cnn(C)c3)sc12 |

molecular target: T3, Adenosine receptor A1 (Homo sapiens, UniProt P30542); experiment: Displacement of [3H]-DPCPX from human adenosine A1 receptor expressed in CHO-K1 cells after 1 hr by scintillation counting; type: cell-based; details: not given
T3 sequence (P30542 whole entry): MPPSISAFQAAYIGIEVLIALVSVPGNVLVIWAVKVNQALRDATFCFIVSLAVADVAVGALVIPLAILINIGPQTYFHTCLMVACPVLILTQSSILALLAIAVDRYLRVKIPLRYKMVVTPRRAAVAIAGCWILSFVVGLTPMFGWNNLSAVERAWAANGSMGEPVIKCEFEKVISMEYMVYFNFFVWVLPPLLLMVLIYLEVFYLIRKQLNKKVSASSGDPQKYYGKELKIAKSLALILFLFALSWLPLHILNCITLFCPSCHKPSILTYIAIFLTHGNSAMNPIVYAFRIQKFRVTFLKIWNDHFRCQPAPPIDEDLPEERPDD
Outline: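 Commercial human A1 membranes (10 µg/well) in HEPES 50 mM, NaCl 100 mM, MgCl2 1 mM buffer; competition against [3H]-DPCPX (4.8 nM final), 1 h at room temperature with orbital shaking. Filtration harvest on polyethyleneimine-treated (0.5%) glass-fibre plates, air-dried, scintillation counting.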

| Compound | Ki [nM] |
| --- | --- |
| COc1ccc(NC(C)=O)c2sc(NC(=O)c3ccc(F)cc3)nc12 | 1600 |
| CNC(=O)CN(C(C)=O)c1ccc(OC)c2nc(NC(=O)c3ccc(F)cc3)sc12 | 790 |
| COc1ccc(N(CC(N)=O)C(C)=O)c2sc(NC(=O)c3ccc(F)cc3)nc12 | 560 |
| CCN(C(C)=O)c1ccc(OC)c2nc(NC(=O)c3ccc(C(=O)N4CCN(C)CC4)cc3)sc12 | 120 |
| CCN(C(C)=O)c1ccc(OC)c2nc(NC(=O)c3cnn(Cc4cccc(C(F)(F)F)c4)c3)sc12 | 6 |

Other lines, results leading:

| Ki [nM] | Compound |
| --- | --- |
| 100 | CCN(C(C)=O)c1ccc(OC)c2nc(NC(=O)c3ccnn3C)sc12 |
| 35 | CCN(C(C)=O)c1ccc(OC)c2nc(NC(=O)c3cc[nH]c3)sc12 |
| 185 | CCN(C(C)=O)c1ccc(OC)c2nc(NC(=O)c3ccc(C(=O)NC)cc3)sc12 |

tested on: not listed separately; experiment: Cmax in Han Wistar rat at 50 mg/kg, po up to 24 hrs by LC-MS analysis; type: ADME, organism-based; parameters: dose 50 mg/kg, route oral; details: in vivo

| Compound | Cmax [ng/mL] |
| --- | --- |
| CCN(C(C)=O)c1ccc(OC)c2nc(NC(=O)c3ccnn3C)sc12 | 7420 |

tested on: not listed separately; experiment: Extrapolated AUC in Han Wistar rat at 2.5 mg/kg, iv up to 24 hrs by LC-MS analysis; type: ADME, organism-based; parameters: time < 24 hr, dose 2.5 mg/kg, route intravenous; details: in vivo

| Compound | AUC at 24 h [ng·h/mL] |
| --- | --- |
| CCN(C(C)=O)c1ccc(OC)c2nc(NC(=O)c3ccnn3C)sc12 | 929 |
